Measured values from ChEMBL document CHEMBL1122932, “Metabolism of phencyclidine. The role of the carbinolamine intermediate in the formation of lactam and amino acid metabolites of nitrogen heterocycles” (J Med Chem, 1985).

Experiments:
Type in all cases: ADME
Mus musculus [1] = species on record: Mus musculus; assay: In vitro level of metabolite in mice liver microsomes at 0 hours; ND is Not Detected (< 8 ug/vessel)
How it was run: (§1)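 Time-zero control: the reaction was stopped right after phencyclidine was added to the mouse (male ICR) liver 12500g supernatant plus NADP-regenerating cofactor mix. Metabolites were quantified by GLC or HPLC with internal standards (N-benzylphenylalanine or ketamine), using calibration curves from spiked microsomal mixtures.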

Mus musculus [2] = species on record: Mus musculus; assay: In vitro level of metabolite in mice liver microsomes at 3 hours (heat inactivated control); ND is Not Detected (< 8 ug/ vessel)
How it was run: (§2)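 Control in which mouse (male ICR) liver 12500g supernatant was heat-inactivated before phencyclidine and cofactors were added. It was then incubated at 37 °C under 100% O2 with shaking alongside the test samples. Metabolites were quantified by GLC or HPLC against internal standards (N-benzylphenylalanine or ketamine), calibrated by spiking.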

Mus musculus [3] = species on record: Mus musculus; assay: In vitro level of metabolite in mice liver microsomes at 1 hour
How it was run: (§3)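 12500g liver supernatant from 10 male ICR mice (homogenized in ice-cold pH 7.4 Tris with 0.15 M KCl; stored -70 °C, used within 15 h). Incubated with phencyclidine and NADP/glucose 6-phosphate/nicotinamide/MgSO4 cofactor at 37 °C, 120 osc/min, 100% O2. Metabolites measured by GLC (N-benzylphenylalanine internal standard, nitrogen detector) or HPLC (ketamine internal standard), calibrated by spiking microsomal blanks.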

Mus musculus [4] = species on record: Mus musculus; assay: In vitro level of metabolite in mice liver microsomes at 2 hours; how it was run: as §3
Mus musculus [5] = species on record: Mus musculus; assay: In vitro level of metabolite in mice liver microsomes at 3 hours; how it was run: as §3
Mus musculus [6] = species on record: Mus musculus; assay: In vitro level of metabolite in mice liver microsomes at 3 hours; ND is Not Detected (< 8 ug/vessel); how it was run: as §3
Mus musculus [7] = species on record: Mus musculus; assay: In vitro level of metabolite in mice liver microsomes at 1 hour; ND is Not Detected (< 8 ug/vessel); how it was run: as §3
Mus musculus [8] = species on record: Mus musculus; assay: In vitro level of metabolite in mice liver microsomes at 3 hours (heat inactivated control); ND is Not Detected (< 8 ug/vessel); how it was run: as §2
Mus musculus [9] = species on record: Mus musculus; assay: In vitro level of metabolite in mice liver microsomes at 2 hours; ND is Not Detected (< 8 ug/vessel); how it was run: as §3
Mus musculus [10] = species on record: Mus musculus; assay: In vitro level of metabolite in mice liver microsomes at 0 hours; ND is […] (< 2 ug/vessel); how it was run: as §1
Mus musculus [11] = species on record: Mus musculus; assay: In vitro level of metabolite in mice liver microsomes at 3 hours (heat inactivated control); ND is Not Detected (< 2 ug/vessel); how it was run: as §2

Structure (SMILES): Cl.O=C(O)CCCCNC1(c2ccccc2)CCCCC1
- Metabolite levels (Mus musculus [1]): Not detected
- Metabolite levels (Mus musculus [2]): Not detected
- Metabolite levels (Mus musculus [3]): 110 µg
- Metabolite levels (Mus musculus [4]): 123 µg
- Metabolite levels (Mus musculus [5]): 135 µg

Structure (SMILES): O=C1CCCCN1C1(c2ccccc2)CCCCC1
- Metabolite levels (Mus musculus [1]): Not detected
- Metabolite levels (Mus musculus [6]): Not detected
- Metabolite levels (Mus musculus [7]): Not detected
- Metabolite levels (Mus musculus [8]): Not detected
- Metabolite levels (Mus musculus [9]): Not detected

Structure (SMILES): OC1CCN(C2(c3ccccc3)CCCCC2)CC1
- Metabolite levels (Mus musculus [3]): 9.3 µg
- Metabolite levels (Mus musculus [4]): 9.2 µg
- Metabolite levels (Mus musculus [5]): 10.3 µg

Structure (SMILES): OCCCCCNC1(c2ccccc2)CCCCC1
- Metabolite levels (Mus musculus [10]): Not detected
- Metabolite levels (Mus musculus [11]): Not detected
- Metabolite levels (Mus musculus [3]): 2.8 µg
- Metabolite levels (Mus musculus [4]): 2.4 µg
- Metabolite levels (Mus musculus [5]): 1.4 µg
